Test results: ChEMBL document CHEMBL1909618, “Non-steroidal dissociated glucocorticoid agonists: indoles as A-ring mimetics and function-regulating pharmacophores” (Bioorg Med Chem Lett, 2011)

What was measured:
[1] = biological target: T1, Glucocorticoid receptor (Homo sapiens) (UniProt P04150); experiment: Agonist activity at glucocorticoid receptor in HFF assessed as inhibition of IL1-induced IL-6 production after 18 to 24 hrs relative to Dexamethasone; assay type: functional
T1 sequence (whole entry): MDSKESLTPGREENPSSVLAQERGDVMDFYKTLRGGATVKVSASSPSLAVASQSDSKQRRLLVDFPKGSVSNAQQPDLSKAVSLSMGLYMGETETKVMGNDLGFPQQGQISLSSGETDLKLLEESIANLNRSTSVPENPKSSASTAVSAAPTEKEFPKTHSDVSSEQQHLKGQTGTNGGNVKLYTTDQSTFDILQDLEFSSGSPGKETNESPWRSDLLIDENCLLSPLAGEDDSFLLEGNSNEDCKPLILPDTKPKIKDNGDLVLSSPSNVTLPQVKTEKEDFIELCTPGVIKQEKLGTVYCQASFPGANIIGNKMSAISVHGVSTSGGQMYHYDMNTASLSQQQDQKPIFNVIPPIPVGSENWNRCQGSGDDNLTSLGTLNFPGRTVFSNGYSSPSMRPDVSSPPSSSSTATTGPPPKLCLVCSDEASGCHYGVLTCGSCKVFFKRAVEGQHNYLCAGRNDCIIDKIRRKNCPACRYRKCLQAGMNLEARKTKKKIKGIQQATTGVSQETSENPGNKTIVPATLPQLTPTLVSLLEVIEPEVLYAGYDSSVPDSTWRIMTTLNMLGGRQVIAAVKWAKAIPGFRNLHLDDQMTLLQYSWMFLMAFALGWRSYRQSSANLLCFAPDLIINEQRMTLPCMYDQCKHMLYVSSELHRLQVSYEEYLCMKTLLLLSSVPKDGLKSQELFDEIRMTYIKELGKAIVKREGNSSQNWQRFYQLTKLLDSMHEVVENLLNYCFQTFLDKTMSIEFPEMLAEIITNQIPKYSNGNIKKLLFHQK
Method in brief: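 Human foreskin fibroblasts stimulated with IL-1 (1 ng/mL) in the presence of test compound, incubated at 37 °C for 18–24 h. IL-6 in the culture medium was quantified by electrochemiluminescence, DELFIA or ELISA. IC50 and % maximal efficacy were reported.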

[2] = biological target: T2, Mineralocorticoid receptor (Homo sapiens, UniProt P08235); experiment: Displacement of tetramethylrhodamine-labeled Dexamethasone from human recombinant mineralocorticoid receptor expressed in baculovirus infected insect cells by fluorescence polarization assay
T2 sequence (P08235 whole entry): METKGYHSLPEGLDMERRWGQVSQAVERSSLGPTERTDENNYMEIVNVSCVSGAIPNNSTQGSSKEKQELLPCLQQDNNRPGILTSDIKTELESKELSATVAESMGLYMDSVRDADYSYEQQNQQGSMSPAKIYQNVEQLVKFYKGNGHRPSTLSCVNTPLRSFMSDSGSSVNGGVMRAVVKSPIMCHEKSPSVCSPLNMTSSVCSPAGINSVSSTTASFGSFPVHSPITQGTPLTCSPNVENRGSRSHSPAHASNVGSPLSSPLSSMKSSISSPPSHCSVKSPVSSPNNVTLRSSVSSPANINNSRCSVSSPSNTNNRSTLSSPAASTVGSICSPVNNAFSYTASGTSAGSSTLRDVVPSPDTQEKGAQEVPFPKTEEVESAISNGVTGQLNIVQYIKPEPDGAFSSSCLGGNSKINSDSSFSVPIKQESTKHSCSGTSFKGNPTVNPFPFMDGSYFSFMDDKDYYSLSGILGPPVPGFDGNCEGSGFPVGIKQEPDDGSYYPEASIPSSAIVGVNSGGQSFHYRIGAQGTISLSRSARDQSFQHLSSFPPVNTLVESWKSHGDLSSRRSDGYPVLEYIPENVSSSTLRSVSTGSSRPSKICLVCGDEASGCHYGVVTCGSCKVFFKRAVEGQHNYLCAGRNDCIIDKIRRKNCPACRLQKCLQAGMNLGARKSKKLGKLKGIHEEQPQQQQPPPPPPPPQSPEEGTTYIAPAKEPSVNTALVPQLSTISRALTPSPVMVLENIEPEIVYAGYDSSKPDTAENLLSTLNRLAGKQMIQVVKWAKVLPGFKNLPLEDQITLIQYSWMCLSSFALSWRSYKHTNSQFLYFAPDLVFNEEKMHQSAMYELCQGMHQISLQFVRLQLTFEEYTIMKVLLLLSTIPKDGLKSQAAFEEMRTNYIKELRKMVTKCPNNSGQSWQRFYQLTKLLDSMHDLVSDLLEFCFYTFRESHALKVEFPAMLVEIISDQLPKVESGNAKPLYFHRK
Method in brief: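 Fluorescence polarization competition assays with recombinant human receptors in lysates of baculovirus-infected insect cells. Reactions contained 1% DMSO and ran 1 h at room temperature.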

[3] = biological target: T3, Glucocorticoid receptor (Homo sapiens, UniProt P04150); experiment: Transactivation activity of glucocorticoid receptor in HFF assessed as induction of aromatase activity by measuring beta-estradiol activity after 18 to 24 hrs by ELISA; conditions: read-out: EC50
T3 sequence (P04150 whole entry): T1 sequence (whole entry)

[4] = Oral bioavailability in Sprague-Dawley rat at 30 mg/kg; assay type: ADME, organism-based; conditions: in vivo
Method in brief: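 Rat PK: IV dose 2 mg/kg in PEG400/water (70:30); oral dose 30 mg/kg in PEG400/H2O/Tween (80/18/2). Values are the mean of 3 rats.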

[5] = AUC (infinity) in B10.R3 mouse at 30 mg/kg, po; assay type: ADME, organism-based; design: time infinity, dose 30 mg/kg, route oral; conditions: plasma
Method in brief: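 Mouse PK: IV dose 1 mg/kg in PEG400/water (70:30); oral dose 30 mg/kg given as a suspension in 30% Cremophor. Values are the mean of 3 mice.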

[6] = tested on: Mus musculus; experiment: Toxicity in B10.R3 mouse collagen-induced arthritis model assessed as change in body weight at 30 mg/kg, po qd for 5 weeks relative to control; assay type: organism-based; design: dose 30 mg/kg, route oral; conditions: in vivo, 840 h
[7] = biological target: T3, Glucocorticoid receptor; experiment: Agonist activity at glucocorticoid receptor in human HeLa cells transfected with luciferase gene linked to MMTV promoter assessed as luciferase transactivation activity; assay type: functional, cell-based
[8] = tested on: Mus musculus; experiment: Antiinflammatory activity in po dosed mouse plasma assessed as inhibition of LPS-induced TNFalpha production administered 1 hr before LPS challenge measured after 1 hr; assay type: functional
Method in brief: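 Mice received compound orally in Cremophor RH 1 h before LPS challenge. Plasma TNF-α was measured 1 h after challenge. n = 8 per group; doses were 3 and 10 mg/kg.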

Compound: COc1ccc(F)cc1C(C)(C)C[C@@](O)(Cc1cc2ccccc2[nH]1)C(F)(F)F
- Efficacy [1]: 87%
- IC50 [2]: 190 nM
- EC50 [3]: 18 nM

Compound: CC(C)(C[C@@](O)(Cc1cc2ccc(C#N)cc2[nH]1)C(F)(F)F)c1cc(S(C)(=O)=O)cc2c1OCC2
- bioavailability [4]: 51%
- AUC(0-inf) [5]: 32700 ng·h/mL
- Efficacy [1]: 88%
- Activity [6]: -8%
- EC50 [7]: > 2000 nM
- IC50 [2]: 230 nM
- ED50 [8]: < 3 mg/kg
- EC50 [3]: 120 nM
